# Experiments:
# Type in all cases: ADME, organism-based, Macaca mulatta
# [1] = Drug level in normal rhesus monkey thalamus assessed as standard uptake value at 109.4 MBq, iv after 111 mins by microPET; conditions: in vivo
# [2] = Drug level in normal rhesus monkey pons assessed as standard uptake value at 109.4 MBq, iv after 0.875 mins by microPET; conditions: in vivo, 52 s
# [3] = Drug level in normal rhesus monkey pons assessed as standard uptake value at 109.4 MBq, iv after 3.5 mins by microPET; conditions: in vivo
# [4] = Drug level in normal rhesus monkey pons assessed as standard uptake value at 109.4 MBq, iv after 32.5 mins by microPET; conditions: in vivo
# [5] = Drug level in normal rhesus monkey thalamus assessed as standard uptake value at 109.4 MBq, iv after 69 mins by microPET; conditions: in vivo, 1.15 h
# [6] = Drug level in normal rhesus monkey cerebellum assessed as standard uptake value at 109.4 MBq, iv after 4.5 mins by microPET; conditions: in vivo, 0.075 h
# Summary of the method: (§1)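 Single normal rhesus monkey; each tracer given iv via the vena saphena, with 1 day between tracer injections. Dynamic μPET ran 180 min (5×60 s, 5×120 s, 9×300 s, 12×600 s). Images were reconstructed by filtered back projection with a RAMP filter. Regional time-activity curves were expressed as SUV.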
# [7] = Drug level in normal rhesus monkey frontal cortex assessed as standard uptake value at 109.4 MBq, iv after 123 mins by microPET; conditions: in vivo, 2.05 h
# [8] = Drug level in normal rhesus monkey pons assessed as standard uptake value at 81.2 MBq, iv after 6 mins by microPET; conditions: in vivo, 0.1 h
# [9] = Drug level in normal rhesus monkey pons assessed as standard uptake value at 81.2 MBq, iv after 17.5 mins by microPET; conditions: in vivo
# [10] = Drug level in normal rhesus monkey pons assessed as standard uptake value at 81.2 MBq, iv after 32.5 mins by microPET; conditions: in vivo
# [11] = Drug level in normal rhesus monkey pons assessed as standard uptake value at 81.2 MBq, iv after 155 mins by microPET; conditions: in vivo
# [12] = Drug level in normal rhesus monkey parietal cortex assessed as standard uptake value at 81.2 MBq, iv after 42.5 mins by microPET; conditions: in vivo
# [13] = Drug level in normal rhesus monkey parietal cortex assessed as standard uptake value at 81.2 MBq, iv after 57.5 mins by microPET; conditions: in vivo
# [14] = Drug level in normal rhesus monkey parietal cortex assessed as standard uptake value at 81.2 MBq, iv after 105 mins by microPET; conditions: in vivo, 1.75 h
# [15] = Drug level in normal rhesus monkey frontal cortex assessed as standard uptake value at 81.2 MBq, iv after 105 mins by microPET; conditions: in vivo, 1.75 h; summary of the method: as §1
# [16] = Drug level in normal rhesus monkey cerebellum assessed as standard uptake value at 81.2 MBq, iv after 65 mins by microPET; conditions: in vivo
# Summary of the method: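 One normal rhesus monkey, each tracer given iv via the vena saphena (81.2, 96.3 or 109.4 MBq), with 1 day between tracer injections. Dynamic brain μPET over 180 min used frames of 5 × 60 s, 5 × 120 s, 9 × 300 s and 12 × 600 s. Images were reconstructed by filtered back projection with a RAMP filter. Regional time-activity curves were expressed as SUV.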
# [17] = Drug level in normal rhesus monkey frontal cortex assessed as standard uptake value at 81.2 MBq, iv after 0.5 mins by microPET; conditions: in vivo; summary of the method: as §1
# [18] = Drug level in normal rhesus monkey cerebellum assessed as standard uptake value at 152.9 MBq, iv after 52.5 mins by microPET; conditions: in vivo, 0.875 h
# Summary of the method: (§2)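 One normal rhesus monkey received each tracer via the vena saphena, with 1 day between injections. Dynamic μPET ran 180 min for 18F tracers (5×60 s, 5×120 s, 9×300 s, 12×600 s) and 90 min for the 11C tracer (5×60 s, 5×120 s, 9×300 s, 3×600 s). Filtered back-projection reconstruction (RAMP filter) was used. Time-activity curves were drawn to give regional SUV.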
# [19] = Drug level in normal rhesus monkey cerebellum assessed as standard uptake value at 152.9 MBq, iv after 65 mins by microPET; conditions: in vivo; summary of the method: as §2
# [20] = Drug level in normal rhesus monkey frontal cortex assessed as standard uptake value at 152.9 MBq, iv after 1.5 mins by microPET; conditions: in vivo, 0.025 h
# Summary of the method: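 One normal rhesus monkey, tracer given iv via the vena saphena (152.9 MBq), with at least 1 day between tracer injections. Dynamic brain μPET over 90 min used frames of 5 × 60 s, 5 × 120 s, 9 × 300 s and 3 × 600 s. Images were reconstructed by filtered back projection with a RAMP filter. Regional time-activity curves were expressed as SUV.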
# [21] = Drug level in normal rhesus monkey white matter assessed as standard uptake value at 152.9 MBq, iv after 6 mins by microPET; conditions: in vivo, 0.1 h
# [22] = Drug level in normal rhesus monkey white matter assessed as standard uptake value at 152.9 MBq, iv after 27.5 mins by microPET; conditions: in vivo
# [23] = Drug level in normal rhesus monkey white matter assessed as standard uptake value at 152.9 MBq, iv after 32.5 mins by microPET; conditions: in vivo
# [24] = Drug level in normal rhesus monkey white matter assessed as standard uptake value at 152.9 MBq, iv after 52.5 mins by microPET; conditions: in vivo, 0.875 h
# [25] = Drug level in normal rhesus monkey pons assessed as standard uptake value at 152.9 MBq, iv after 2.5 mins by microPET; conditions: in vivo
# [26] = Drug level in normal rhesus monkey parietal cortex assessed as standard uptake value at 152.9 MBq, iv after 12 mins by microPET; conditions: in vivo, 0.2 h
# [27] = Drug level in normal rhesus monkey parietal cortex assessed as standard uptake value at 152.9 MBq, iv after 42.5 mins by microPET; conditions: in vivo
# [28] = Drug level in normal rhesus monkey parietal cortex assessed as standard uptake value at 96.3 MBq, iv after 32.5 mins by microPET; conditions: in vivo
# [29] = Drug level in normal rhesus monkey parietal cortex assessed as standard uptake value at 96.3 MBq, iv after 165 mins by microPET; conditions: in vivo, 2.75 h
# [30] = Drug level in normal rhesus monkey thalamus assessed as standard uptake value at 96.3 MBq, iv after 47.5 mins by microPET; conditions: in vivo
# [31] = Drug level in normal rhesus monkey frontal cortex assessed as standard uptake value at 96.3 MBq, iv after 12 mins by microPET; conditions: in vivo, 0.2 h
# [32] = Drug level in normal rhesus monkey frontal cortex assessed as standard uptake value at 96.3 MBq, iv after 17.5 mins by microPET; conditions: in vivo
# [33] = Drug level in normal rhesus monkey white matter assessed as standard uptake value at 96.3 MBq, iv after 4.5 mins by microPET; conditions: in vivo, 0.075 h
# [34] = Drug level in normal rhesus monkey white matter assessed as standard uptake value at 96.3 MBq, iv after 22.5 mins by microPET; conditions: in vivo, 0.375 h
# [35] = Drug level in normal rhesus monkey white matter assessed as standard uptake value at 96.3 MBq, iv after 37.5 mins by microPET; conditions: in vivo, 0.625 h
compound,measurement,setting,value
Nc1ccc2nc(-c3ccc([18F])cc3)sc2c1,SUV,[1],4.72
same,SUV,[2],1.85
same,SUV,[3],3.33
same,SUV,[4],4.74
same,SUV,[5],5.32
same,SUV,[6],6.13
same,SUV,[7],4.13
CNc1ccc2nc(-c3ccc([18F])cc3)sc2c1,SUV,[8],4.164
same,SUV,[9],5.124
same,SUV,[10],5.714
same,SUV,[11],5.431
same,SUV,[12],3.863
same,SUV,[13],3.575
same,SUV,[14],2.784
same,SUV,[15],4.68
same,SUV,[16],1.88
same,SUV,[17],0.756
[11CH3]Nc1ccc(-c2nc3ccc(O)cc3s2)cc1 [PITTSBURGH COMPOUND B],SUV,[18],0.813
same,SUV,[19],0.723
same,SUV,[20],0.478
same,SUV,[21],1.364
same,SUV,[22],1.209
same,SUV,[23],1.12
same,SUV,[24],0.937
same,SUV,[25],1.05
same,SUV,[26],2.062
same,SUV,[27],0.906
CN(C)c1ccc2nc(-c3ccc([18F])cc3)sc2c1,SUV,[28],1.9
same,SUV,[29],1.18
same,SUV,[30],2.25
same,SUV,[31],1.99
same,SUV,[32],2.22
same,SUV,[33],1.22
same,SUV,[34],1.3
same,SUV,[35],1.46

# Reference: ChEMBL document CHEMBL1154674, “Synthesis and evaluation of three 18F-labeled aminophenylbenzothiazoles as amyloid imaging agents” (J Med Chem, 2009)
